Source: PubChem
Only some compounds are listed: those with a hit (about 9.4% of all), similar ones and a draw of the others.
T cruzi repl: inhibitors of intracellular T. cruzi growth, primary screen, luminescence, NIH3T3 host cells; T. cruzi beta-gal in NIH3T3, 90 h; 300,000 compounds, 1.4% hits; inhibition, % (concentration not given with the values);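 active = mean inhibition across valid replicates above about 55%, limit read from the data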;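 also: signal also drops with host cell toxicity which is not excluded here; 0% = plate median of DMSO wells and 100% = zero luminescence signal; higher percent means less beta-gal luminescence so fewer parasites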
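assay system = mouse NIH/3T3 fibroblasts infected with β-gal-expressing T. cruzi Tulahuen C4 | input = 5,000 NIH/3T3 host cells per well | buffer or medium = DMEM plus 2% FBS | timing = 3 h host attachment, then at least 90 h co-culture | measured by = GalScreen luminescence, 60 min | evaluation = luminescence reflecting intracellular parasite burden, expressed as percent inhibition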
CSC inhib: cancer stem cell viability inhibitors, primary screen, luminescence | inhibition, % at 7.5 µM | cancer stem cell-like cells viability | 300,000 compounds, 1.1% hits; in the data active = inhibition above about 75%; tested in HMLE shEcad cells
SKKanGAS inh: S. pyogenes SKKanGAS growth inhibitors in kanamycin, primary screen, streptokinase expression inhibitor project, SKKanGAS strain, BacTiter-Glo luminescence; 6 h; AID 1662, 2009; 300,000 compounds, 1.3% hits; inhibition, % at 7.5 µM;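 active = mean replicate score, as percent of positive control median, at least 50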;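 also: strain carries kanamycin resistance gene driven by streptokinase promoter and grows in 40 µg/ml kanamycin; loss of luminescence reflects streptokinase promoter inhibition or plain growth inhibition; 0% = median of DMSO wells and 100% = positive control at its reference dose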
Mdm2-MdmX inh: inhibitors of human Mdm2-MdmX association, primary screen, cell-based, luminescence, split luciferase, SaOS-2, uHTS. Protein Mdm4 (Homo sapiens) + E3 ubiquitin-protein ligase Mdm2 (Homo sapiens), …. SaOS-2 split-luciferase Mdm2/MdmX complementation. inhibition, % at 8 µM. 330,000 compounds, 3% hits. AID 485346, 2010;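 active = inhibition of at least 50% at 8 µM in the primary screen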
Beta apoptosis: inhibitors of cytokine-induced beta cell apoptosis, primary screen, luminescence | INS-1E cytokine-induced death, ATP luminescence, 48 h; percent of positive-control rescue, neutral wells zero | AID 435005, 2010 | 300,000 compounds, 0.8% hits | protection from apoptosis, % (concentration not given with the values);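 active = Every replicate reaches about 75%, or at least half do and their mean reaches it too, limit read from the data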;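 also: 0% = cytokine-treated negative control wells and 100% = positive control rescue; higher means more ATP so stronger rescue from cytokine killing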
L major viab: Leishmania major promastigote growth inhibition, primary screen; Leishmania major promastigotes, resazurin fluorescence viability; inhibition, % at 10 µM; 200,000 compounds, 9% hits; in the data active = inhibition above about 50%;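 also: promastigotes grown with compound for 44 hours at 28 °C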
The depositor's hits bear a star; · = no result given.

SMILES	T cruzi repl	CSC inhib	SKKanGAS inh	Mdm2-MdmX inh	Beta apoptosis	L major viab
Cc1ccc(CN(Cc2cc3cccc(C)c3[nH]c2=O)C(=S)NCCCN(C)C)cc1	1	6	-11	47	-10	62*
CCOC(=O)C1CCN(C(=O)c2cccc(S(=O)(=O)NCc3ccccc3)c2)CC1	·	7	·	17	-2	·
Nc1nc(CN2CCC(Cc3ccccc3)CC2)nc(Nc2ccccc2)n1	9	-6	50*	32	-14	100*
O=C(N/N=C/c1cc(O)ccc1Br)c1cccnc1	-27	·	111*	26	·	·
Cn1nc(C(=O)Nc2cccc(C(F)(F)F)c2)ccc1=O	·	-9	·	12	2	99*
Cc1ccccc1-n1nc(C)c2cc(C(=O)NCc3cccnc3)sc21	6	3	1	22	3	69*
O=C(CSc1cccc2cccnc12)Nc1cc(C(=O)O)cc(C(=O)O)c1	1	-10	0	17	9	·
COc1cc2c(cc1Cl)/C(=C\CCN(C)C)c1ccccc1S2	46	27	5	47	8	100*
CCCOc1ccc(/C(O)=C2/C(=O)C(=O)N(CCCn3ccnc3)C2c2cccnc2)cc1 (stereo not given)	1	-7	1	5	-5	·
O=C(COc1ccc(Cl)cc1Cl)Nc1ccc(-c2ccc(N3CCOCC3)nn2)cc1	23	·	51*	-9	2	·
CCC1CCCCN1CCCn1c(=S)[nH]c2ccccc2c1=O (stereo not given)	-38	-3	6	14	-1	97*
CCOc1cc(/C=C2\N=C(SC(C)C(N)=O)N(c3ccc(OC(F)F)cc3)C2=O)ccc1O (stereo not given)	-15	103*	26	22	17	·
O=C(NNC(=O)c1cc(Cl)ccc1O)c1ccc(NS(=O)(=O)c2cccs2)cc1	-12	95*	47	26	·	·
O=C(NC(=S)NCC1CCCO1)c1ccc(Cl)cc1 (stereo not given)	-8	-19	-1	-16	-4	8
COc1cc(CNCc2ccccn2)ccc1OCc1ccc(Cl)c(Cl)c1	8	30	-3	-52	16	100*
COc1cc(NC(=S)N2CCN(C)CC2)c(OC)cc1Cl	-8	-11	-10	-5	-1	5
Cc1ccc(C2C(/C=C3/SC(=S)NC3=O)=C(c3cccs3)Oc3ccccc32)cc1 (stereo not given)	-12	108*	113*	43	18	-2
COc1ccc(O)c(N)c1	·	·	·	39	·	98*
CN1C2C=C3C(C#N)=C(N)C(C#N)(C#N)[C@@H](c4cccs4)C3C1CC2 (stereo not given in full)	29	-16	1	17	11	22
CSc1ccccc1NC(=O)c1ccc(CN2CCOCC2)cc1	2	-5	0	-30	-2	0
Cc1nn(Cc2cccc(C(=O)NC34CC5CC(CC(C5)C3)C4)c2)c(C)c1Br	25	53	17	25	6	54*
COc1ccc(Nc2nc(N)nc(CN(C)C3CCCCC3)n2)cc1	2	-12	-2	-47	-4	-4
Cc1csc(NC(=O)c2cc3c(C)nn(Cc4ccccc4Cl)c3s2)n1	46	59	36	15	22	96*
N#Cc1c(NC(=O)Cn2c(=O)oc3ccccc32)oc(-c2ccccc2)c1-c1ccccc1	3	86*	32	0	3	9
Cc1ccc(CN2CCN(Cc3cccc(-n4cccn4)c3)CC2CCO)cc1 (stereo not given)	10	-6	-1	-8	6	80*
SMILES	T cruzi repl	CSC inhib	SKKanGAS inh	Mdm2-MdmX inh	Beta apoptosis	L major viab
O=C(NCc1cccnc1)c1ccc(S(=O)(=O)N2CCCCCC2)cc1	1	-11	-1	-27	4	3
CCOCCCNCC(=O)Nc1ccc(S(=O)(=O)NC(C)CC)cc1 (stereo not given)	8	4	1	12	3	-4
CCCCCn1c(=O)c2ccccc2n2c(CCl)nnc12	-31	-6	-4	31	0	87*
CCOC(=O)[C@@H]1[C@H]2COc3cc(OC)ccc3[C@H]2N2C(=O)N(c3cccc(F)c3)C(=O)[C@]12C	·	-21	·	9	-8	·
CN(C(=O)c1cccc(NC(=O)C2CCN(C(=O)OC(C)(C)C)CC2)c1)C1CCCCC1	·	-14	·	27	4	·
CCNC(=O)NC(=O)COC(=O)CCc1nc(=O)c2ccccc2n1C	14	-10	-12	-3	0	-3
Cc1cc2[nH]c(=O)c(=O)[nH]c2cc1S(=O)(=O)NC1CCCCC1C (stereo not given)	3	-2	4	6	-4	·
CCN(CC)CCNC(=O)c1nn(-c2ccc(C)cc2)c(=O)c2c1c1ccccc1n2C	60*	-4	-1	27	3	5
O=C(CSc1nnc(-c2ccccc2)c(-c2ccccc2)n1)NCc1ccco1	20	-1	-6	-6	-7	17
COc1ccccc1NC(=O)OC(C)c1ccc(Cl)cc1 (stereo not given)	-11	11	21	7	2	·
CC(=O)c1ccc(OC(=O)C(CCS(C)(=O)=O)N2C(=O)c3ccccc3C2=O)cc1 (stereo not given)	-13	-1	-7	-7	-9	67*
O=C(N/N=C/c1cc([N+](=O)[O-])ccc1O)c1ccc2c(c1)OCCO2	-16	11	70*	39	105*	98*
O=S(=O)(c1ccc(-c2nnc(SCc3ccccc3)o2)cc1)N1CCCC1	10	-4	3	32	8	85*
CN(/N=C/c1ccncc1)c1cnc2ccccc2n1	24	·	-5	-148	·	14
O=C(CSc1cccc[n+]1[O-])Nc1cccc(Oc2ccccc2)c1	10	16	-9	-20	0	-4
O=C(Nc1nc2ccccc2[nH]1)c1cccc([N+](=O)[O-])c1	-30	-2	9	-53	13	12
CCc1noc(C)c1C(=O)N1CCCSC1=Nc1ccccc1Cl	1	-8	2	1	4	·
